First the molecules themselves.
B1: tRNA (parent)
chain: CUCUCGGUAGCCAAGUUGGUUUAAGGCGCAAGACUUUAAUUUAUCACUACGAAAUCUUGAGAUCGGGCGUUCGACUCGCCCCCGGGAGAUUUUUUCCUCGAGCAA

Fewer inactive variants are shown than the library holds. Where only a bound is given, the exact number is not on record here.

In the data set the parent is B1. The data set can be described thus: nonsense suppression (GFP-seq) (ratio to wild type); higher = more function; SUP4oc tRNA, yeast GFP reporter sort-seq. The method in brief:
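To measure nonsense suppression, tRNA variants from a library carrying ~3% random mutations were integrated into the yeast genome alongside RFP and a GFP ochre reporter under galactose control. Growth took place in raffinose/galactose medium supplemented with 80 mg/L adenine, followed by sorting into GFP/RFP bins and Illumina sequencing of each bin (phred ≥30). For each variant with ≥100 reads and ≥30 cells, the bin median GFP/RFP values were weighted by its estimated cell share per bin and referenced to the unmutated parent tRNA.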
Turning to A13C G66C, the nonsense suppression is not above 0.026.

For A13U U16A G85U, the nonsense suppression was determined as 0.173.

As to U16C U21C, the nonsense suppression stood at 1.03.

For the variant G15A A24C, the nonsense suppression came to 0.0467.

U16A A54U: the nonsense suppression amounted to 1.06.

G15U C68U G78C C82G G84A: the nonsense suppression is not above 0.026.

U16A A60G: the nonsense suppression worked out at 0.247.

A14G A30U: the nonsense suppression is 0.0337.

Turning to A14G A30G, the nonsense suppression is 0.03.

On to G15A C75A, for which the nonsense suppression was determined as 0.854.

Turning to A13G A24U, the nonsense suppression came out at 0.0411.

For the variant A14C C29U, the nonsense suppression is not above 0.026.

As for A13C U57A G66A, the nonsense suppression is not above 0.026.

A14U A24C: the nonsense suppression was found to be 0.0284.

Take G15A U76C: the nonsense suppression is 0.0394.

On to A13U A62C, for which the nonsense suppression turned out to be 0.029.

As for A13C C80U, the nonsense suppression came to 0.179.

As to A13U A33G, the nonsense suppression is 0.194.

A13C G61A C75G: the nonsense suppression amounted to 0.761.

Take U16C C81U: the nonsense suppression stood at 1.16.

For U16C C81G, the nonsense suppression is not above 0.026.

Regarding G15U U20C, the nonsense suppression came to 0.0275.

For A14G G19A A31U G66C A74C G78U, the nonsense suppression was not above 0.026.

Consider A14U G86C, for which the nonsense suppression is not above 0.026.

Take A14U G86A: the nonsense suppression is not above 0.026.

G15C A33U G61A: the nonsense suppression was not above 0.026.

With A14U A23G A62U G84A, the nonsense suppression is not above 0.026.

With A14G G19C C29A C56A G88C, the nonsense suppression was not above 0.026.

As for A13G C64G, the nonsense suppression is not above 0.026.

Take G15U U70G: the nonsense suppression is not above 0.026.

In the case of U16A G65A G66A, the nonsense suppression was not above 0.026.

For G15C G67A, the nonsense suppression was not above 0.026.

Take A14G A74C: the nonsense suppression was not above 0.026.

On to G15C A23G G61A, for which the nonsense suppression was not above 0.026.

Turning to A13C U76A, the nonsense suppression came to 0.282.

In the case of A13C C68U, the nonsense suppression worked out at 0.836.

Consider A13C G67A, for which the nonsense suppression turned out to be 0.0799.

Regarding A13U A30U, the nonsense suppression was 0.0763.

On to U16C G73A, for which the nonsense suppression turned out to be 1.22.

On to A13C G18C U20G A31U, for which the nonsense suppression was 0.134.

As for A14U G25U A30C G65C, the nonsense suppression is not above 0.026.

For A13C U17G, the nonsense suppression was 0.958.

Consider U16A G19C U70G C72G, for which the nonsense suppression is not above 0.026.

Consider U16C G28A, for which the nonsense suppression came out at 1.06.

Take U16A C82U: the nonsense suppression came to 0.886.

As to A13U C83U, the nonsense suppression is 0.157.

Take A13C U55C: the nonsense suppression came to 0.827.

Consider G15A G78A, for which the nonsense suppression came to 0.0278.

As to A13G G59U, the nonsense suppression was not above 0.026.

With A14C A31C U58C C72A U76C C77G, the nonsense suppression is not above 0.026.

On to U16A A24C, for which the nonsense suppression is 0.872.

On to A13G C27A C29G A33U U76C G86U, for which the nonsense suppression is not above 0.026.

Turning to A13U C27U, the nonsense suppression worked out at 0.209.

With G15A A31U U35C U76G C83U, the nonsense suppression is not above 0.026.

As to A14G A31G, the nonsense suppression was 0.0611.

A13C A89G: the nonsense suppression turned out to be 0.122.

For the variant A14G U17A G25A C29U U63G, the nonsense suppression is not above 0.026.

Consider U16A G73A, for which the nonsense suppression was determined as 0.63.

With A13U C29U, the nonsense suppression came out at 0.751.

As for G15U U70A G85U, the nonsense suppression was not above 0.026.

For the variant G15A C81U, the nonsense suppression is 0.0386.

As for A13G A54C G69U G86U, the nonsense suppression was not above 0.026.

U16C A54C: the nonsense suppression turned out to be 1.22.

G15A U63G C75G: the nonsense suppression is not above 0.026.

As for U16A U22C, the nonsense suppression was 1.08.

As for A13U G86A, the nonsense suppression was 0.0315.

For the variant G15U A24G G86C, the nonsense suppression was not above 0.026.

For the variant A14U G84A, the nonsense suppression is not above 0.026.

On to A13U C79A G84U, for which the nonsense suppression was not above 0.026.

Regarding A14G U17A G59U, the nonsense suppression is not above 0.026.

As for A13U A24G, the nonsense suppression came to 0.96.

For A13U A24U, the nonsense suppression amounted to 0.863.

Consider A13C G84A, for which the nonsense suppression is 0.175.

For A13C G84C, the nonsense suppression worked out at 0.0388.

As to A13U G32C C56G C75U, the nonsense suppression turned out to be 0.912.

For the variant G15A G26U, the nonsense suppression is not above 0.026.

Take A13C G61U C68U: the nonsense suppression came out at 0.414.

Consider G15U A23G G65C, for which the nonsense suppression is not above 0.026.

As to A13U C75A, the nonsense suppression was determined as 0.866.

With A13U C75U, the nonsense suppression stood at 1.22.

Take A13G: the nonsense suppression was 0.191.

As for A13U, the nonsense suppression was determined as 1.03.

With A14C C82U, the nonsense suppression is not above 0.026.

For the variant A13C G18U G26A A31U, the nonsense suppression is not above 0.026.

As to U16C G78A, the nonsense suppression turned out to be 0.837.

For the variant U16C G78U, the nonsense suppression was found to be 0.454.

As to A13U U71A, the nonsense suppression is not above 0.026.

In the case of A13U C64U, the nonsense suppression came out at 0.0285.

Take A14C G59C G85A: the nonsense suppression is not above 0.026.

U16A G59A: the nonsense suppression stood at 0.32.

With A14G G18A U21C A30G A33G C79A C82A A89U, the nonsense suppression was not above 0.026.

As to A13U G69C, the nonsense suppression is 0.0304.

For the variant A13U G69A, the nonsense suppression was 0.072.

For the variant A13U G78C, the nonsense suppression came to 0.0621.

A13U G78A: the nonsense suppression turned out to be 0.179.

With A13U G78U, the nonsense suppression amounted to 0.236.

For G15U A23G U55G, the nonsense suppression is not above 0.026.

As to G15A U21C C34G U35G U58A, the nonsense suppression is not above 0.026.

Take G15A G28A C75A: the nonsense suppression worked out at 0.24.

A14U G61C C79U: the nonsense suppression was not above 0.026.

As to A14G A60G, the nonsense suppression was determined as 0.0456.

In the case of A13U A31G, the nonsense suppression turned out to be 1.22.

As to A13U A31U, the nonsense suppression stood at 0.193.

For U16C, the nonsense suppression stood at 0.862.

With U16A, the nonsense suppression was 1.

For G15U G18A U58C G85U, the nonsense suppression is not above 0.026.

Take A13C U57C: the nonsense suppression was 0.0326.

As to A14U A24U G26U C29G, the nonsense suppression is not above 0.026.

For the variant U16C C82A G85A, the nonsense suppression is not above 0.026.

On to G15A, for which the nonsense suppression is 0.188.

As for A14U G32C G88U, the nonsense suppression was not above 0.026.

As to G15C G26U U57C G78C, the nonsense suppression is not above 0.026.

With A13C C77U, the nonsense suppression worked out at 0.0493.

Consider A14U U16C U58A G61U C72U, for which the nonsense suppression is not above 0.026.

Turning to A14G G86U, the nonsense suppression was not above 0.026.

U16A G28A: the nonsense suppression turned out to be 1.11.

As for A13U G61U, the nonsense suppression stood at 0.447.

A13U G61C: the nonsense suppression is 0.191.

Take A14U U20C A24G C75G: the nonsense suppression was not above 0.026.

In the case of A13G U21G C77G, the nonsense suppression was not above 0.026.

With A14C U20G, the nonsense suppression is not above 0.026.

As for A13G U35C U71C, the nonsense suppression is not above 0.026.

For the variant U16A G78U, the nonsense suppression was found to be 0.188.

Regarding A13U C72G, the nonsense suppression was found to be 0.032.

For A14C A31G A74U C80G, the nonsense suppression is not above 0.026.

On to A13C A62G, for which the nonsense suppression turned out to be 0.0702.

Take A14G A30C G61C A74U: the nonsense suppression was not above 0.026.

For the variant A14G G61C, the nonsense suppression was 0.0278.

Turning to A13U G67A, the nonsense suppression was determined as 0.0502.

As for A13U G65U, the nonsense suppression turned out to be 0.0575.

For A13U G65A, the nonsense suppression was not above 0.026.

With U16C A60G G86C, the nonsense suppression was not above 0.026.

With U16C C29U, the nonsense suppression was 1.11.

On to A13U U16C U63G, for which the nonsense suppression was 0.18.

As for G15A A24G C29G A60C, the nonsense suppression was not above 0.026.

Take A13C U17G C75A: the nonsense suppression turned out to be 1.1.

With U16A A30G, the nonsense suppression turned out to be 0.312.

In the case of A13U U76C, the nonsense suppression was determined as 0.836.

Turning to A13G U17C A23C C75A G88A, the nonsense suppression was not above 0.026.

Turning to A13U U22G, the nonsense suppression is 1.06.

Take A14G C29U: the nonsense suppression worked out at 0.0832.

As for G15C U17G G19C G25U, the nonsense suppression is not above 0.026.

In the case of A14U U63A, the nonsense suppression is 0.0439.

On to A13C G73A, for which the nonsense suppression came out at 0.394.

For A13C G73U, the nonsense suppression worked out at 0.0412.

As for A14G A54G, the nonsense suppression is not above 0.026.

For A14C C68U G88A, the nonsense suppression is not above 0.026.

For the variant G15U U71A C82G, the nonsense suppression is not above 0.026.

In the case of A14U A33U C34G G59C, the nonsense suppression is not above 0.026.

With A14U G26A U57A, the nonsense suppression was not above 0.026.

Regarding A13G G84C, the nonsense suppression is not above 0.026.

Regarding A13U C81A, the nonsense suppression was not above 0.026.

As for A13U C81G, the nonsense suppression came out at 0.0578.

On to U16C C68A G88U, for which the nonsense suppression is not above 0.026.

Regarding G15C G69U G73C, the nonsense suppression is not above 0.026.

With A13G C68U, the nonsense suppression worked out at 0.146.

For the variant A14G A33G G69C, the nonsense suppression is not above 0.026.

With A13U A23U, the nonsense suppression turned out to be 0.0855.

A13G U16A: the nonsense suppression was 0.0391.

A13G U16G: the nonsense suppression amounted to 0.207.

With A14G G19U A23G A30G C75U C82U, the nonsense suppression is not above 0.026.

On to A13C G18C G26U G61C, for which the nonsense suppression was not above 0.026.

As to G15U U21A U55G, the nonsense suppression is not above 0.026.

As for A14U A60C G66A G67A, the nonsense suppression is not above 0.026.

As for U16A A33G, the nonsense suppression came to 0.0423.

For the variant U16C U21A U22G, the nonsense suppression was found to be 0.861.

As for G15A A31G, the nonsense suppression is 0.0274.

Source of the values: the RNAGym collection of RNA variant scans (doi:10.1101/gad.245936.114).
